For 31 compounds, IC50 and Activity results are on record in ChEMBL document CHEMBL4017517, “Small Molecule Inhibitors Simultaneously Targeting Cancer Metabolism and Epigenetics: Discovery of Novel Nicotinamide Phosphoribosyltransferase (NAMPT) and Histone Deacetylase (HDAC) Dual Inhibitors” (J Med Chem, 2017).

Assay [1] concerns the target Nicotinamide phosphoribosyltransferase (Homo sapiens, UniProt P43490). As to the kind of experiment: Inhibition of human recombinant NAMPT using NAM as substrate preincubated for 5 mins followed by substrate addition measured after 15 mins by fluorescence assay.
A further assay concerns the target Histone deacetylase 1 (Homo sapiens, UniProt Q13547). As to the kind of experiment: Inhibition of human recombinant HDAC1 (1 to 482 residues) expressed in Baculovirus using Ac-Leu-Gly-Lys(Ac)-AMC as substrate preincubated for 5 mins followed by substrate addition measured after 30 mins by fluorescence assay.
Assay [2] deals with HCT-116. As to the kind of experiment: cells. In kind it is functional, cell-based. The settings on record: Homo sapiens, HCT-116, 72 h.
The subject of another assay is MDA-MB-231. As to the kind of experiment: cells. It counts as functional, cell-based. Particulars: Homo sapiens, MDA-MB-231, 72 h.
The subject of another assay is HepG2. Description: cells. It counts as functional, cell-based. Particulars: Homo sapiens, HepG2, 72 h.
For assay [3], the system named is HCT-116. Description: Induction of apoptosis in human HCT116 cells assessed as early apoptotic cells at 5 uM after 72 hrs by Annexin V-FITC/propidium iodide staining-based flow cytometric analysis (reference value: 7.82%). It counts as functional. In a few lines:
(§1)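 HCT116 cells seeded at 5×10^5 cells/mL in six-well plates, treated at 5 μM for 72 h alongside vehicle. Cells trypsinized, washed twice in cold PBS, and resuspended in 1× binding buffer. Stained with annexin V-FITC 15 min at room temperature, then PI 15 min in dark, then flow cytometry.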
On the technique in general: A flow cytometer gives signals particle by particle.

Assay [4] relates to HCT-116. As to the kind of experiment: Induction of apoptosis in human HCT116 cells assessed as late apoptotic cells at 5 uM after 72 hrs by Annexin V-FITC/propidium iodide staining-based flow cytometric analysis (reference value: 3.33%). It counts as functional. In a few lines: as §1
Assay [5] deals with HCT-116. As to the kind of experiment: Induction of apoptosis in human HCT116 cells assessed as necrotic cells at 5 uM after 72 hrs by Annexin V-FITC/propidium iodide staining-based flow cytometric analysis (reference value: 1.25%). In kind it is functional. An outline of the steps: as §1

Chain of Nicotinamide phosphoribosyltransferase (P43490 whole entry, the tested form may be a part): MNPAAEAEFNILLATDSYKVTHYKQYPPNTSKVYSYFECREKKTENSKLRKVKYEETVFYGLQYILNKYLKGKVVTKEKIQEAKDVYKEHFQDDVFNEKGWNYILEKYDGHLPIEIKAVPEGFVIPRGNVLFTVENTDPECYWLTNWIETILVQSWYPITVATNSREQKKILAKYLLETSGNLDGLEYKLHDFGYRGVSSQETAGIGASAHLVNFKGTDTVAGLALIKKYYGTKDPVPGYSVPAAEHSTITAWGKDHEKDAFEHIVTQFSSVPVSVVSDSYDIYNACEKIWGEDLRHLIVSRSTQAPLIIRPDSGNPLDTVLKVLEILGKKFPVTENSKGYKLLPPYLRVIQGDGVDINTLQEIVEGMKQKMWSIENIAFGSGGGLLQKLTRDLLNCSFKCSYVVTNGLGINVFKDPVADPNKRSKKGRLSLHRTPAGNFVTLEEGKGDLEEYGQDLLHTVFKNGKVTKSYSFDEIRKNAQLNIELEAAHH
Chain of Histone deacetylase 1 (Q13547 whole entry, the tested form may be a part): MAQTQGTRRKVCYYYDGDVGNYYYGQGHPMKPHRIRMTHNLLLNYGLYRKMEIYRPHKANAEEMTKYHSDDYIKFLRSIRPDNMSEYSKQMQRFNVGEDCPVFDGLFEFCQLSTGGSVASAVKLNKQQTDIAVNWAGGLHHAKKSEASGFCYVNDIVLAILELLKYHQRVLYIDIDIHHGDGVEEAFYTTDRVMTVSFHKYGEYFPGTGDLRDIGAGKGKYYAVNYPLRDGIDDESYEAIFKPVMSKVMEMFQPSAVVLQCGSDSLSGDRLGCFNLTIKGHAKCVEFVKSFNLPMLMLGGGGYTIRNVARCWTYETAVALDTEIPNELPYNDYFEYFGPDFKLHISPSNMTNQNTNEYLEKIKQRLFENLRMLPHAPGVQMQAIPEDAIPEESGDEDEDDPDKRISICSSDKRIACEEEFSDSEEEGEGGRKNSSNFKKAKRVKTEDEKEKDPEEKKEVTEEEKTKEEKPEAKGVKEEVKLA

On to `Nc1ccccc1NC(=O)c1ccc(NC(=S)NCc2cccc(F)c2)cc1`, for which the IC50 in assay [1] was greater than 2 µM; on Histone deacetylase 1 it was 0.17 µM; in the assay on HCT-116 [2] it was 5.9 µM; in the assay on MDA-MB-231, 74 µM; in the assay on HepG2, 2.9 µM.
Taken in the same sequence, the figures for `Nc1ccccc1NC(=O)c1ccc(CNC(=O)c2cc3cccnc3[nH]2)cc1` were greater than 2 µM, 0.033 µM, 10 µM, greater than 100 µM and 6.1 µM.
The matching figures for `Nc1ccccc1NC(=O)c1ccc(CNC(=O)c2cc3ccncc3[nH]2)cc1`: greater than 2 µM, 0.071 µM, 3.3 µM, 41 µM and 4.7 µM.
Taken in the same sequence, the figures for `Nc1ccc(CNC(=O)Nc2ccc(C(=O)Nc3ccccc3N)cc2)cn1` were greater than 2 µM, 0.33 µM, 7.3 µM, greater than 100 µM and 3.1 µM.
Consider `Nc1ccccc1NC(=O)c1ccc(NC(=S)NCc2ccc(F)cc2)cc1`, for which the IC50 is greater than 2 µM in assay [1]; 0.3 µM at Histone deacetylase 1; 15 µM in the assay with HCT-116 [2]; greater than 100 µM in the assay with MDA-MB-231; 8.8 µM in the assay on HepG2.
Taken in the same sequence, the figures for `Nc1ccccc1NC(=O)c1ccc(NC(=S)NCc2ccccc2F)cc1` were greater than 2 µM, 0.3 µM, 6.3 µM, greater than 100 µM and 5.4 µM.
In the case of `Nc1ccccc1NC(=O)c1ccc(Cn2cc(-c3ccc(NC(=O)NCc4cccnc4)cc3)nn2)cc1`, the IC50 in assay [1] was 0.018 µM; at Histone deacetylase 1 it was 0.041 µM; in the assay on HCT-116 [2], greater than 100 µM; with MDA-MB-231, greater than 100 µM; in the assay with HepG2, 8.1 µM.
`Nc1ccccc1NC(=O)c1ccc(NC(=S)NCc2nc3ccccc3[nH]2)cc1`: the IC50 was greater than 2 µM in assay [1]; 0.046 µM at Histone deacetylase 1; 22 µM with HCT-116 [2]; greater than 100 µM with MDA-MB-231; 31 µM in the assay on HepG2.
Taken in the same sequence, the figures for `Nc1ccccc1NC(=O)c1ccc(NC(=S)NCc2cccc(Cl)c2)cc1` were greater than 2 µM, 0.18 µM, 5.9 µM, 92 µM and 2.6 µM.
The matching figures for `Nc1ccccc1NC(=O)c1ccc(NC(=O)/C(Cl)=C(\Cl)c2cccnc2)cc1`: greater than 2 µM, 0.67 µM, 2.4 µM, 13 µM and 0.56 µM.
Consider `CC(C)(C)OC(=O)Nc1ccc(CNC(=O)Nc2ccc(C(=O)Nc3ccccc3N)cc2)cn1`, for which the IC50 in assay [1] is greater than 2 µM; on Histone deacetylase 1 it was 3.3 µM; in the assay on HCT-116 [2], 100 µM; in the assay on MDA-MB-231 it was greater than 100 µM; in the assay on HepG2 it was 100 µM.
Consider `Nc1ccccc1NC(=O)c1ccc(CNC(=O)c2ccc3cn[nH]c3c2)cc1`, for which the IC50 in assay [1] was greater than 2 µM; on Histone deacetylase 1, 0.24 µM; in the assay with HCT-116 [2], 18 µM; in the assay on MDA-MB-231, 98 µM; in the assay with HepG2, 23 µM.
Consider `Nc1ccc(CNC(=S)Nc2ccc(C(=O)Nc3ccccc3N)cc2)cn1`, for which the IC50 was greater than 2 µM in assay [1]; 0.2 µM at Histone deacetylase 1; 27 µM in the assay with HCT-116 [2]; greater than 100 µM with MDA-MB-231; 14 µM in the assay with HepG2.
Consider `O=S(=O)(c1ccc(NC(=S)NCc2cccnc2)cc1)N1CCCCC1`, for which the Activity in the assay on HCT-116 [3] is on record as 29.11%; with HCT-116 [4], 11.4%; in the assay with HCT-116 [5], 1.62%. The results for the IC50 on Histone deacetylase 1, in the assay on HCT-116 [2] and with HepG2 were greater than 10 µM, 41 µM and 5.3 µM, respectively.
As for `Nc1ccccc1NC(=O)c1ccc(NC(=O)/C=C/c2cccnc2)cc1`, the IC50 in assay [1] was 0.23 µM; on Histone deacetylase 1 it was 0.62 µM; with HCT-116 [2], 48 µM; in the assay with MDA-MB-231 it was greater than 100 µM; in the assay with HepG2, 2.7 µM.
Take `Nc1ccccc1NC(=O)c1ccc(CNC(=O)c2ccn3ccnc3c2)cc1`: the IC50 was greater than 2 µM in assay [1]; 0.087 µM on Histone deacetylase 1; 1.8 µM in the assay with HCT-116 [2]; 46 µM in the assay on MDA-MB-231; 5.5 µM with HepG2.
Taken in the same sequence, the figures for `Nc1ccccc1NC(=O)c1ccc(NC(=S)NCc2ccc(F)nc2)cc1` were greater than 2 µM, 0.37 µM, 10 µM, 81 µM and 5.2 µM.
Taken in the same sequence, the figures for `Nc1ccccc1NC(=O)c1ccc(CNC(=O)c2cc3cnccc3s2)cc1` were greater than 2 µM, 0.083 µM, 3 µM, 40 µM and 0.38 µM.
The matching figures for `Nc1ccccc1NC(=O)c1ccc(CNC(=O)c2ccc3cncn3c2)cc1`: greater than 2 µM, 0.093 µM, 7.4 µM, 54 µM and 3.4 µM.
With `Nc1cccc(CNC(=S)Nc2ccc(C(=O)Nc3ccccc3N)cc2)c1`, the IC50 in assay [1] is greater than 2 µM; on Histone deacetylase 1, 0.22 µM; with HCT-116 [2] it was 2.8 µM; in the assay on MDA-MB-231, greater than 100 µM; with HepG2, 3.3 µM.
The matching figures for `Nc1ccccc1NC(=O)c1ccc(NC(=O)NCc2cccnc2)cc1`: 0.55 µM, 0.22 µM, 9.4 µM, greater than 100 µM and 5.1 µM.
Taken in the same sequence, the figures for `Nc1ccccc1NC(=O)c1ccc(NC(=S)NCc2ccc3c(c2)OCO3)cc1` were greater than 2 µM, 0.1 µM, 8.4 µM, greater than 100 µM and 5.1 µM.
Taken in the same sequence, the figures for `Nc1ccccc1NC(=O)c1ccc(NC(=S)NCc2cncc(Br)c2)cc1` were greater than 2 µM, 0.35 µM, 9.2 µM, 39 µM and 7.5 µM.
Turning to `Nc1ccccc1NC(=O)c1ccc(NC(=S)NCc2ccc(Cl)nc2)cc1`, the IC50 in assay [1] was greater than 2 µM; on Histone deacetylase 1, 0.25 µM; with HCT-116 [2] it was 6.1 µM; with MDA-MB-231, 42 µM; in the assay on HepG2 it was 19 µM.
For `Nc1ccccc1NC(=O)c1ccc(CCn2cc(-c3cccnc3)nn2)cc1`, the IC50 in assay [1] came out at 0.19 µM; on Histone deacetylase 1, 0.18 µM; in the assay on HCT-116 [2], 5.5 µM; in the assay with MDA-MB-231, 41 µM; in the assay on HepG2 it was 3.2 µM.
The matching figures for `Nc1ccccc1NC(=O)c1ccc(NC(=O)NCc2ccc(Cl)nc2)cc1`: greater than 2 µM, 0.021 µM, 5.2 µM, 34 µM and 2.4 µM.
Taken in the same sequence, the figures for `Nc1ccccc1NC(=O)c1ccc(NC(=S)NCc2cncc(F)c2)cc1` were greater than 2 µM, 0.44 µM, 15 µM, 85 µM and 13 µM.
The matching figures for `Nc1ccccc1NC(=O)c1ccc(NC(=O)NCc2ccc(F)nc2)cc1`: greater than 2 µM, 0.28 µM, 14 µM, 91 µM and 13 µM.
As for `Nc1ccccc1NC(=O)c1ccc(CNC(=O)c2cc3cnccc3[nH]2)cc1`, the IC50 in assay [1] is greater than 2 µM; at Histone deacetylase 1, 0.084 µM; in the assay on HCT-116 [2] it was 4 µM; with MDA-MB-231, 48 µM; in the assay on HepG2, 1.7 µM.
The matching figures for `Cc1ccc(CNC(=S)Nc2ccc(C(=O)Nc3ccccc3N)cc2)cn1`: greater than 2 µM, 0.26 µM, 11 µM, 63 µM and 11 µM.
Turning to `CC(=O)Nc1ccc(C(=O)Nc2ccccc2N)cc1` [TACEDINALINE], the Activity is listed as 10.81% with HCT-116 [3], 20.75% in the assay on HCT-116 [4] and 3.71% with HCT-116 [5]. The figures for the IC50 (in assay [1]; in the assay with HCT-116 [2]; with HepG2) were greater than 2 µM, 10 µM and 10 µM, respectively.

Broadly, the IC50 is the midpoint of a concentration-inhibition curve.
